Published values gathered from unrelated publications.
Protocols differ between the studies behind these lines.
Organism: Klebsiella pneumoniae
Effect on: microbial growth

Structure (SMILES)	technique	strain	time	setting	MIC
CC[C@H]1OC(=O)[C@H](C)C(=O)[C@H](C)[C@@H](O[C@@H]2O[C@H](C)C[C@H](N(C)C)[C@H]2O)[C@](C)(OC)C[C@@H](C)C(=O)[C@H](C)[C@H]2N(CCCCn3cnc(-c4cccnc4)c3)C(=O)O[C@]12C	broth dilution	ATCC700603	–	–	40 µM
CN(Cc1ccc2cc3c(c(O)c2c1)C(=O)C1=C(O)[C@]2(O)C(=O)C(C(N)=O)=C(O)[C@@H](N(C)C)[C@@H]2C[C@@H]1C3)c1ccccc1	broth dilution	ATCC13883	–	–	32 µg/mL
CCCCCCC#Cc1cncc(-c2nnc(SCc3ccc([N+](=O)[O-])o3)n2C2CC2)c1	–	–	–	–	≥ 20 µg/mL
CCc1c(Cl)c(O)c(Cl)c(O)c1C(=O)O[C@H]1[C@H](O)[C@H](OC)[C@H](OC/C2=C\C=C\C[C@H](O)/C(C)=C/[C@H](CC)[C@@H](O[C@@H]3OC(C)(C)[C@@H](OC(=O)C(C)C)[C@H](O)[C@@H]3O)/C(C)=C/C(C)=C/C[C@@H]([C@@H](C)O)OC2=O)O[C@@H]1C	broth dilution	ATCC700603	–	–	320 µM
O=C(Nc1ccc([N+](=O)[O-])cc1F)c1ccccc1O	broth dilution	BAA1705	–	–	> 64 µg/mL
O=C1NN=C(N=Cc2ccc(O)cc2O)C1=NNn1c(-c2ccccc2)nc2ccccc2c1=O	broth dilution	–	24 h	–	53.5 µM
CCCCCCC#Cc1cncc(-c2nnc(SCc3ccc([N+](=O)[O-])cc3)n2C)c1	–	–	–	–	≥ 20 µg/mL
CCn1cc(C(=O)O)c(=O)c2cc(F)c(N3CCNCC3)cc21	broth dilution	ATCC43816	–	–	2 µM
CN(C)c1ccc(-c2ccc3cc4c(c(O)c3c2)C(=O)C2=C(O)[C@]3(O)C(=O)C(C(N)=O)=C(O)[C@@H](N(C)C)[C@@H]3C[C@@H]2C4)cc1	broth dilution	ATCC13883	–	–	32 µg/mL
NCC[C@H](O)C(=O)N[C@@H]1C[C@H](N)[C@@H](O[C@H]2O[C@H](CN)[C@@H](O)[C@H](O)[C@H]2O)[C@H](O)[C@H]1O[C@H]1O[C@H](CO)[C@@H](O)[C@H](N)[C@H]1O	–	–	–	–	1 µg/mL
CC1(C)S[C@@H]2[C@H](/N=C/N3CCCCCC3)C(=O)N2[C@H]1C(=O)O	broth dilution	ATCC700603	–	–	2.5 µM
O=C(Nc1ccc2c(c1)OC(F)(F)O2)Nc1ccc(Cl)c(C(F)(F)F)c1	–	DSM30104	–	–	> 100 µM
O=[N+]([O-])c1ccc(/C=N/Nc2nc(Nc3ccccc3)nc(N3CCOCC3)n2)o1	–	–	–	–	> 120 µM
O=C1NN=C(N=Cc2ccc(O)c(O)c2)C1=NNn1c(-c2ccccc2)nc2ccccc2c1=O	broth dilution	–	24 h	–	53.5 µM
CO[C@@H]1[C@@H](OC(N)=O)[C@@H](O)[C@H](Oc2ccc3c(O)c(NC(=O)c4ccc(O)c(CC=C(C)C)c4)c(=O)oc3c2C)OC1(C)C	broth dilution	ATCC700603	–	–	160 µM
CC(C)Oc1c(NC(=O)c2ccc(NC(=O)[C@H](CC(N)=O)NC(=O)c3ccc(NC(=O)c4ccc(C#N)cn4)cc3)cc2)ccc(C(=O)Nc2ccc(C(=O)O)cc2)c1O	–	DSM30104	–	–	> 64 µg/mL
CN(C)[C@@H]1C(O)=C(C(N)=O)C(=O)[C@@]2(O)C(O)=C3C(=O)c4c(cc5ccc(CN6CC(C#N)C6)cc5c4O)C[C@H]3C[C@@H]12	broth dilution	ATCC13883	–	–	16 µg/mL
O=C(O)c1cn(C2CC2)c2cc(N3CCNCC3)c(F)cc2c1=O	–	DSM30104	–	–	≤ 0.03 µg/mL
CC[C@H]1OC(=O)[C@H](C)[C@@H](O[C@H]2C[C@@](C)(OC)[C@@H](O)[C@H](C)O2)[C@H](C)[C@@H](O[C@@H]2O[C@H](C)C[C@H](N(C)C)[C@H]2O)[C@](C)(O)C[C@@H](C)C(=O)[C@H](C)[C@@H](O)[C@]1(C)O	broth dilution	ATCC700603	–	–	160 µM
NC1CCCCc2c1[nH]c1ccc(Cl)c(Cl)c21 (stereo not drawn)	broth dilution	ATCC10031	–	–	8 µg/mL

Structure (SMILES)	technique	strain	time	setting	MIC
CC1=NN(CNc2ccccc2[N+](=O)[O-])C(=O)C1=NNn1c(-c2ccccc2)nc2ccccc2c1=O	broth dilution	–	24 h	–	50.4 µM
CC(C)(O/N=C(\C(=O)N[C@@H]1C(=O)N2C(C(=O)[O-])=C(C[n+]3ccccc3)CS[C@H]12)c1csc(N)n1)C(=O)O	–	–	18 h	clinical isolate	> 128 µg/mL
O=C(O)c1cn(C2CC2)c2cc(N3CCNCC3)c(F)cc2c1=O	broth dilution	–	24 h	–	0.57 µM
CC1(C)S[C@@H]2[C@H](NC(=O)COc3ccccc3)C(=O)N2[C@H]1C(=O)O	broth dilution	ATCC10031	18 h	–	4 µg/mL
Cc1c(CN(C)C(=O)/C=C/c2cnc3c(c2)CCC(=O)N3)oc2ccccc12	broth dilution	–	–	–	> 32 µg/mL
C[C@@H]1O[C@@H]1P(=O)(O)O	broth dilution	ATCC700603	–	–	80 µM
CO[C@H]1/C=C/O[C@@]2(C)Oc3c(C)c(O)c4c(O)c(c(/C=N/N5CCN(C)CC5)c(O)c4c3C2=O)NC(=O)/C(C)=C\C=C\[C@H](C)[C@H](O)[C@@H](C)[C@@H](O)[C@@H](C)[C@H](OC(C)=O)[C@@H]1C	–	ATCC13882	–	–	16 µg/mL
CO[C@@H](C(N)=O)[C@H](NC(=O)c1ccc(NC(=O)c2ccc(C#N)cc2)cc1)C(=O)Nc1ccc(C(=O)Nc2ccc(C(=O)Nc3ccc(C(=O)O)cc3)c(O)c2OC(C)C)cc1	–	DSM30104	–	–	8 µg/mL
CN(C)[C@@H]1C(O)=C(C(N)=O)C(=O)[C@@]2(O)C(O)=C3C(=O)c4c(cc5ccc(CN(C)S(C)(=O)=O)cc5c4O)C[C@H]3C[C@@H]12	broth dilution	ATCC13883	–	–	32 µg/mL
CCC[C@@H]1C[C@@H](C(=O)N[C@@H]([C@H]2O[C@H](SC)[C@H](O)[C@@H](O)[C@H]2O)[C@H](C)Cl)N(C)C1	broth dilution	ATCC700603	–	–	640 µM
CC1=NN(CNC(=O)c2ccccc2)C(=O)C1=NNn1c(-c2ccccc2)nc2ccccc2c1=O	broth dilution	–	24 h	–	51.9 µM
Cc1c(CN(C)C(=O)/C=C/c2cnc3c(c2)CC(CCN)C(=O)N3)oc2ccccc12.Cl (stereo not drawn)	broth dilution	BAA1705	–	–	16 µg/mL
CN(C)[C@@H]1C(O)=C(C(N)=O)C(=O)[C@@]2(O)C(O)=C3C(=O)c4c(cc5ccc(CN6CC(F)(F)C6)cc5c4O)C[C@H]3C[C@@H]12	broth dilution	ATCC13883	–	–	32 µg/mL
NC1CCCCc2c1[nH]c1ccc(Br)cc21 (stereo not drawn)	broth dilution	ATCC10031	–	–	16 µg/mL
CCCCCCC#Cc1cncc(-c2nnc(SCc3ccc(Cl)c(F)c3)n2C)c1	–	–	–	–	≥ 20 µg/mL
C[C@@H](O)[C@H]1C(=O)N2C(C(=O)O)=C(S[C@@H]3CN[C@H](C(=O)N(C)C)C3)[C@H](C)[C@H]12	broth dilution	ATCC700603	–	–	0.63 µM
CNC(C)C1CCC(N)C(OC2C(N)CC(N)C(OC3OCC(C)(O)C(NC)C3O)C2O)O1 (stereo not drawn)	–	–	–	–	0.25 µg/mL
CC1=NN(CNc2ccc(Cl)cc2)C(=O)C1=NNn1c(-c2ccccc2)nc2ccccc2c1=O	broth dilution	–	24 h	–	51.5 µM
CCCCCCC#Cc1cncc(-c2nnc(SCc3ccc(Cl)cc3)n2C)c1	–	–	–	–	≥ 20 µg/mL
